# Source: ChEMBL document CHEMBL4014347, “Targeting Mycolic Acid Transport by Indole-2-carboxamides for the Treatment of Mycobacterium abscessus Infections” (J Med Chem, 2017)
# Tests used:
# [1] = test system: Mycobacteroides abscessus; test: Antibacterial activity against Mycobacterium abscessus CIP104536 after 3 to 5 days by two fold serial dilution method; type: functional
# Procedure, shortened: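 Broth microdilution per CLSI in cation-adjusted Mueller–Hinton broth; exponential-phase inoculum 5 × 10^6 CFU/mL; two-fold serial dilutions from highest concentration, solvent wells as control; 30 °C for 3−5 days; MIC read visually and confirmed by absorbance at 560 nm; triplicate on three independent occasions.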
# [2] = test system: Mycobacterium tuberculosis; test: Antibacterial activity against Mycobacterium tuberculosis by AlamarBlue assay; type: functional
# Vero = test: Cytotoxicity against African green monkey Vero cells; type: cell-based; details: Chlorocebus sabaeus
# [3] = Selectivity index, ratio of IC50 for African green monkey Vero cells to MIC=<90 for Mycobacterium tuberculosis; type: toxicity; details: read-out: Selectivity Index
# [4] = Selectivity index, ratio of IC50 for African green monkey Vero cells to MIC for Mycobacterium abscessus CIP104536; type: toxicity; details: read-out: Selectivity Index
# [5] = test system: Mycobacteroides abscessus; test: Antibacterial activity against CF patient derived Mycobacterium abscessus subsp. abscessus isolate 2524 rough variant after 3 to 5 days by two fold serial dilution method; type: functional
# Procedure, shortened: (§1)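 Broth microdilution in cation-adjusted Mueller−Hinton broth per CLSI; inoculum 5 × 10^6 CFU/mL of exponential-phase bacteria; two-fold serial dilutions, solvent-only wells as control; 30 °C for 3−5 days; MIC read visually and confirmed by absorbance at 560 nm; triplicate on three independent occasions.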
# [6] = test system: Mycobacteroides abscessus; test: Antibacterial activity against CF patient derived Mycobacterium abscessus subsp. abscessus isolate 2648 rough variant after 3 to 5 days by two fold serial dilution method; type: functional; procedure, shortened: as §1
# [7] = test system: Mycobacteroides abscessus; test: Antibacterial activity against non CF patient derived Mycobacterium abscessus subsp. abscessus isolate 3022 rough variant after 3 to 5 days by two fold serial dilution method; type: functional; procedure, shortened: as §1
# [8] = test system: Mycobacteroides abscessus; test: Antibacterial activity against CF patient derived Mycobacterium abscessus subsp. abscessus rough variant after 3 to 5 days by two fold serial dilution method; type: functional; procedure, shortened: as §1
# [9] = test system: Mycobacteroides abscessus; test: Antibacterial activity against non CF patient derived Mycobacterium abscessus subsp. abscessus isolate CIP104536 smooth variant after 3 to 5 days by two fold serial dilution method; type: functional; procedure, shortened: as §1
# [10] = test system: Mycobacteroides abscessus; test: Antibacterial activity against non CF patient derived Mycobacterium abscessus subsp. abscessus isolate CIP104536 rough variant after 3 to 5 days by two fold serial dilution method; type: functional; procedure, shortened: as §1
# [11] = test system: Mycobacteroides abscessus; test: Antibacterial activity against CF patient derived Mycobacterium abscessus subsp. abscessus isolate 3321 smooth variant after 3 to 5 days by two fold serial dilution method; type: functional; procedure, shortened: as §1
# [12] = test system: Mycobacteroides abscessus; test: Antibacterial activity against CF patient derived Mycobacterium abscessus subsp. abscessus isolate 1298 smooth variant after 3 to 5 days by two fold serial dilution method; type: functional; procedure, shortened: as §1
# [13] = test system: Mycobacteroides abscessus; test: Antibacterial activity against non CF patient derived Mycobacterium abscessus subsp. abscessus isolate 2587 smooth variant after 3 to 5 days by two fold serial dilution method; type: functional; procedure, shortened: as §1
# [14] = test system: Mycobacteroides abscessus; test: Antibacterial activity against CF patient derived Mycobacterium abscessus subsp. abscessus isolate 2069 smooth variant after 3 to 5 days by two fold serial dilution method; type: functional; procedure, shortened: as §1
# [15] = test system: Mycobacteroides abscessus; test: Antibacterial activity against CF patient derived Mycobacterium abscessus subsp. abscessus smooth variant after 3 to 5 days by two fold serial dilution method; type: functional; procedure, shortened: as §1
# [16] = test system: Mycobacteroides abscessus; test: Antibacterial activity against CF patient derived Mycobacterium abscessus subsp. massiliense isolate 210 rough variant after 3 to 5 days by two fold serial dilution method; type: functional; procedure, shortened: as §1
# [17] = test system: Mycobacteroides abscessus; test: Antibacterial activity against Addison's disease patient derived Mycobacterium abscessus subsp. massiliense isolate CIP108297 rough variant after 3 to 5 days by two fold serial dilution method; type: functional; procedure, shortened: as §1
# [18] = test system: Mycobacteroides abscessus; test: Antibacterial activity against Addison's disease patient derived Mycobacterium abscessus subsp. massiliense isolate CIP108297 smooth variant after 3 to 5 days by two fold serial dilution method; type: functional; procedure, shortened: as §1
# [19] = test system: Mycobacteroides abscessus; test: Antibacterial activity against CF patient derived Mycobacterium abscessus subsp. massiliense isolate 111 smooth variant after 3 to 5 days by two fold serial dilution method; type: functional; procedure, shortened: as §1
# [20] = test system: Mycobacteroides abscessus; test: Antibacterial activity against CF patient derived Mycobacterium abscessus subsp. massiliense isolate 212 smooth variant after 3 to 5 days by two fold serial dilution method; type: functional; procedure, shortened: as §1
# [21] = test system: Mycobacteroides abscessus; test: Antibacterial activity against CF patient derived Mycobacterium abscessus subsp. massiliense isolate 185 smooth variant after 3 to 5 days by two fold serial dilution method; type: functional; procedure, shortened: as §1
# [22] = test system: Mycobacteroides abscessus; test: Antibacterial activity against CF patient derived Mycobacterium abscessus subsp. massiliense isolate 140 smooth variant after 3 to 5 days by two fold serial dilution method; type: functional; procedure, shortened: as §1
# [23] = test system: Mycobacteroides abscessus; test: Antibacterial activity against CF patient derived Mycobacterium abscessus subsp. massiliense isolate 100 smooth variant after 3 to 5 days by two fold serial dilution method; type: functional; procedure, shortened: as §1
# [24] = test system: Mycobacteroides abscessus; test: Antibacterial activity against CF patient derived Mycobacterium abscessus subsp. massiliense isolate 107 smooth variant after 3 to 5 days by two fold serial dilution method; type: functional; procedure, shortened: as §1
# [25] = test system: Mycobacteroides abscessus; test: Antibacterial activity against CF patient derived Mycobacterium abscessus subsp. massiliense isolate 122 smooth variant after 3 to 5 days by two fold serial dilution method; type: functional; procedure, shortened: as §1
# [26] = test system: Mycobacteroides abscessus; test: Antibacterial activity against CF patient derived Mycobacterium abscessus subsp. massiliense isolate 120 smooth variant after 3 to 5 days by two fold serial dilution method; type: functional; procedure, shortened: as §1
# [27] = Antibacterial activity against non CF patient derived Mycobacterium abscessus subsp. bolletii isolate 19 rough variant after 3 to 5 days by two fold serial dilution method; type: functional; details: Mycobacteroides abscessus; procedure, shortened: as §1
# [28] = Antibacterial activity against CF patient derived Mycobacterium abscessus subsp. bolletii isolate 108 rough variant after 3 to 5 days by two fold serial dilution method; type: functional; details: Mycobacteroides abscessus; procedure, shortened: as §1
# [29] = Antibacterial activity against non CF patient derived Mycobacterium abscessus subsp. bolletii isolate 17 smooth variant after 3 to 5 days by two fold serial dilution method; type: functional; details: Mycobacteroides abscessus; procedure, shortened: as §1
# [30] = Antibacterial activity against CF patient derived Mycobacterium abscessus subsp. bolletii isolate 97 smooth variant after 3 to 5 days by two fold serial dilution method; type: functional; details: Mycobacteroides abscessus; procedure, shortened: as §1
# [31] = Antibacterial activity against CF patient derived Mycobacterium abscessus subsp. bolletii isolate 114 smooth variant after 3 to 5 days by two fold serial dilution method; type: functional; details: Mycobacteroides abscessus; procedure, shortened: as §1
# [32] = Antibacterial activity against CF patient derived Mycobacterium abscessus subsp. bolletii isolate 116 smooth variant after 3 to 5 days by two fold serial dilution method; type: functional; details: Mycobacteroides abscessus; procedure, shortened: as §1
# [33] = Antibacterial activity against CF patient derived Mycobacterium abscessus subsp. bolletii isolate 112 rough variant after 3 to 5 days by two fold serial dilution method; type: functional; details: Mycobacteroides abscessus; procedure, shortened: as §1
# [34] = Antibacterial activity against Mycobacterium abscessus subsp. bolletii isolate CIP108541 smooth variant after 3 to 5 days by two fold serial dilution method; type: functional; details: Mycobacteroides abscessus; procedure, shortened: as §1
smiles,measurement,setting,value
Cc1ccc2cc(C(=O)NC3CCCCCC3)[nH]c2c1,MIC,[1],0.25 µg/mL
same,MIC=<90,[2],0.0313 µg/mL
O=C(NC1CCCCCC1)c1cc2c(F)cc(F)cc2[nH]1,MIC,[1],0.125 µg/mL
same,MIC=<90,[2],0.031 µg/mL
O=C(Nc1nc2ccc(OC(F)(F)F)cc2s1)C1CCCCCC1,MIC,[1],> 32 µg/mL
same,MIC=<90,[2],128 µg/mL
Cc1cccc2cc(C(=O)NC3CCCCCC3)[nH]c12,MIC,[1],16 µg/mL
same,MIC=<90,[2],1 µg/mL
O=C(NC1CCCCCCC1)c1cc2cc(Cl)ccc2o1,MIC,[1],0.5 µg/mL
same,MIC=<90,[2],8 µg/mL
COc1cc(OC)c2cc(C(=O)NC3CCCCCC3)[nH]c2c1,MIC,[1],1 µg/mL
same,MIC=<90,[2],0.0625 µg/mL
C[C@@H]1[C@@H](NC(=O)c2cc3c(F)cc(F)cc3[nH]2)C[C@H]2C[C@@H]1C2(C)C,MIC,[1],32 µg/mL
same,MIC=<90,[2],0.0039 µg/mL
same,IC50,Vero,≥ 64 µg/mL
same,selectivity ratio,[3],≥ 16400
same,selectivity ratio,[4],≥ 2
Cc1cc(C)c2cc(C(=O)NC3CCCCCC3)[nH]c2c1,MIC,[1],0.125 µg/mL
same,MIC=<90,[2],0.0039 µg/mL
same,IC50,Vero,16 µg/mL
same,selectivity ratio,[3],4100
same,selectivity ratio,[4],128
O=C(NC12CC3CC(CC(C3)C1)C2)c1cc2ccc(Br)cc2[nH]1,MIC,[1],16 µg/mL
same,MIC=<90,[2],0.0156 µg/mL
same,IC50,Vero,≥ 64 µg/mL
same,selectivity ratio,[3],≥ 4100
same,selectivity ratio,[4],≥ 4
CC(C)=CCC/C(C)=C/CNC(=O)c1cc2c(Cl)cc(Cl)cc2[nH]1,MIC,[1],> 32 µg/mL
same,MIC=<90,[2],4 µg/mL
CCCCCCCCNC(=O)c1cc2c(Cl)cc(Cl)cc2[nH]1,MIC,[1],> 32 µg/mL
same,MIC=<90,[2],128 µg/mL
C[C@@H]1[C@@H](NC(=O)c2cc3ccc(Br)cc3[nH]2)C[C@H]2C[C@@H]1C2(C)C,MIC,[1],0.125 µg/mL
same,MIC=<90,[2],0.0039 µg/mL
Cc1ccc2[nH]c(C(=O)NC3CCCCCC3)cc2c1,MIC,[1],0.25 µg/mL
same,MIC=<90,[2],0.25 µg/mL
NCC[C@H](O)C(=O)N[C@@H]1C[C@H](N)[C@@H](O[C@H]2O[C@H](CN)[C@@H](O)[C@H](O)[C@H]2O)[C@H](O)[C@H]1O[C@H]1O[C@H](CO)[C@@H](O)[C@H](N)[C@H]1O [AMIKACIN],MIC,[5],25 µg/mL
same,MIC,[6],12.5 µg/mL
same,MIC,[7],12.5 µg/mL
same,MIC,[8],12.5 µg/mL
same,MIC,[9],25 µg/mL
same,MIC,[10],12.5 µg/mL
same,MIC,[11],25 µg/mL
same,MIC,[12],12.5 µg/mL
same,MIC,[13],25 µg/mL
same,MIC,[14],25 µg/mL
same,MIC,[15],12.5 µg/mL
same,MIC,[16],12.5 µg/mL
same,MIC,[17],12.5 µg/mL
same,MIC,[18],25 µg/mL
same,MIC,[19],25 µg/mL
same,MIC,[20],25 µg/mL
same,MIC,[21],25 µg/mL
same,MIC,[22],25 µg/mL
same,MIC,[23],> 100 µg/mL
same,MIC,[24],12.5 µg/mL
same,MIC,[25],12.5 µg/mL
same,MIC,[26],12.5 µg/mL
same,MIC,[27],50 µg/mL
same,MIC,[28],12.8 µg/mL
same,MIC,[29],12.5 µg/mL
same,MIC,[30],12.5 µg/mL
same,MIC,[31],12.5 µg/mL
same,MIC,[32],12.5 µg/mL
same,MIC,[33],> 100 µg/mL
same,MIC,[34],25 µg/mL
CO[C@H]1/C=C/O[C@@]2(C)Oc3c(C)c(O)c4c(O)c(c(/C=N/N5CCN(C)CC5)c(O)c4c3C2=O)NC(=O)/C(C)=C\C=C\[C@H](C)[C@H](O)[C@@H](C)[C@@H](O)[C@@H](C)[C@H](OC(C)=O)[C@@H]1C [RIFAMPIN],IC50,Vero,> 256 µg/mL
